Assay results as given in ChEMBL document CHEMBL4304755, “Diacetal Ditellurides as Highly Active and Selective Antiparasitic Agents toward Leishmania amazonensis” (ACS Med Chem Lett, 2019).

What was measured:
Leishmania chagasi = experiment: Antileishmanial activity against amastigotes stage of Leishmania chagasi MHOM/BR/1972/LD infected in BALB/c mouse bone-marrow derived macrophages incubated for 3 days by hematoxylin-eosin staining based cell counting method; assay type: functional, organism-based; details: 72 h
Leishmania amazonensis [1] = experiment: Antileishmanial activity against promastigote stage of Leishmania amazonensis MHOM/BR/73/M2269 by erythrosine-B staining based Neubauer chamber based cell counting method; assay type: functional, organism-based
Leishmania amazonensis [2] = experiment: Antileishmanial activity against promastigote stage of Leishmania amazonensis MHOM/BR/Josefa incubated for 72 hrs by XTT assay; assay type: functional, organism-based
Outline: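 Promastigotes; IC50 is the concentration giving 50% growth inhibition. Values are mean ± SD of three separate experiments.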

Leishmania amazonensis [3] = experiment: Ratio of IC50 for miltefosine to IC50 for test compound for antileishmanial activity against promastigote stage of Leishmania amazonensis MHOM/BR/Josefa incubated for 72 hrs by XTT assay; assay type: functional
[4] = Selectivity index, ratio of CC50 for mouse J774A1 cells to IC50 for promastigote stage of Leishmania amazonensis MHOM/BR/Josefa; assay type: toxicity; details: read-out: Ratio CC50/IC50
Outline: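 SI is calculated as CC50 on J774A1 cells divided by the corresponding IC50 on promastigotes.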

Leishmania amazonensis [5] = experiment: Antileishmanial activity against amastigotes stage of Leishmania amazonensis MHOM/BR/Josefa infected in BALB/c mouse peritoneal macrophage incubated for 48 hrs by Giemsa staining based microscopic method; assay type: functional, organism-based
Outline: (§1)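 Intracellular amastigotes in macrophages and the matched macrophage cytotoxicity readout. Values are mean ± SD from three different experiments.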

[6] = Cytotoxicity against BALB/c mouse peritoneal macrophages incubated for 48 hrs by MTT assay; assay type: cell-based, Peritoneal macrophage; outline: as §1
[7] = Selectivity index, ratio of CC50 for BALB/c mouse peritoneal macrophage to IC50 for amastigotes stage of Leishmania amazonensis MHOM/BR/Josefa infected in BALB/c mouse peritoneal macrophage; assay type: toxicity; details: peritoneal macrophages, read-out: Ratio CC50/IC50

SMILES	IC50 (Leishmania chagasi) [µM]	IC50 (Leishmania amazonensis [1]) [µM]	IC50 (Leishmania amazonensis [2]) [µM]	Ratio IC50 (Leishmania amazonensis [3])	selectivity ratio [4]	IC50 (Leishmania amazonensis [5]) [µM]	CC50 at 48 h [6] [µM]	selectivity ratio [7]
COc1ccc([Te]2(Cl)OC3(CCCCC3)/C2=C\Cl)cc1 (stereo unspecified)	0.5							
CC[N+](CC)(CC)Cc1ccccc1.ClC1=C[Te-](Cl)(Cl)(Cl)OC1		4						
CC1(c2cccc([Te][Te]c3cccc(C4(C)OCCO4)c3)c2)OCCO1			0.9	20	25			
c1ccc([Te][Te]c2ccccc2)cc1			1.4		42			
CC1(c2ccccc2[Te][Te]c2ccccc2C2(C)OCCO2)OCCO1			8	3	2			
CC1(c2ccc([Te][Te]c3ccc(C4(C)OCCO4)cc3)cc2)OCCO1			0.9	20	194	0.5	8.3	18
CCCCCCCCCCCCCCCCOP(=O)([O-])OCC[N+](C)(C)C [MILTEFOSINE]			20.7		3	1.7	20.3	12
